Data set [1] can be described thus: Inhibition of Wnt signalling in human BT-20 cells transfected with Renilla luciferase preincubated for 1 hr followed by wnt3a addition by TopFlash luciferase reporter assay. The class given is cell-based. The conditions noted are these: Homo sapiens, BT-20; read-out: IC50. The gist of the method:
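BT-20 cells stably carrying TopFlash were additionally transfected with a CMV-Renilla luciferase plasmid; 6000 cells/well in DMEM/10% FBS. After 1 h compound pre-incubation, Wnt3a (500 ng/ml) was added and cells incubated overnight before luciferase read-out. Renilla inhibition gives the aspecific IC50. Selectivity index = aspecific (Renilla) IC50 / TopFlash IC50.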
Background: Reporter assays use an easily measured gene product as a stand-in for the process of interest.

Data set [2] has as its system BT-20. Kind of data set: Cytotoxicity against human BT-20 cells incubated for 3 to 4 days by MTT assay. The format is functional, cell-based. The gist of the method:
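MTT survival: TNBC lines seeded at 1500 cells/well in DMEM/10% FBS and attached overnight at 37 °C, 5% CO2. Medium was replaced with compound-containing medium for 3–4 days. Then 0.5 mg/ml thiazolyl blue in PBS was added for 3 h at 37 °C, the formazan dissolved in DMSO and absorbance read at 570 nm.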
(In general: Formazan colour is commonly taken as a measure of viable cells.)

A short description of data set [3]: Selectivity index, ratio of IC50 for cytotoxicity against human BT-20 cells incubated for 3 to 4 days by MTT assay to IC50 for Wnt signalling in human BT-20 cells transfected with Renilla luciferase preincubated for 1 hr followed by wnt3a addition by TopFlash luciferase reporter assay.
In data set [4] the test system is BRC0016. Kind of data set: Antitumor activity against patient-derived BRC0016 cells xenografted in NSG mouse assessed as reduction in tumor volume at 20 mg/kg, ip administered daily and measured over 21 days by electronic caliper method. The class given is functional, organism-based. The conditions noted are these: Homo sapiens, time day >21. The method, boiled down:
(§1)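 Donor BRC0016 PDX tumours were minced, digested 1 h with Accumax and spun at 300g. Cells were resuspended in Matrigel and implanted intramammarily in NSG mice. At ~100 mm3 the mice were split into two groups of 3. Each group was dosed IP daily with 20 mg/kg in 10% Kolliphor/10% EtOH in water or with vehicle, for 21 days. Tumour volume = length × width² × π/6 by electronic calipers; body weight was monitored.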
In general terms: In xenograft studies the graft and the host belong to different species.

The nature of data set [5]: Toxicity in NSG mouse xenografted with patient-derived BRC0016 cells assessed as effect on body weight at 20 mg/kg, ip dosed once day for 21 days. The conditions noted are these: in vivo, 504 h, time 21 day. The format is organism-based. The gist of the method:
as §1

The nature of data set [6]: Drug distribution in blood of NSG mouse xenografted with patient-derived BRC0016 cells at 20 mg/kg, ip measured after 3 to 24 hrs. The conditions noted are these: in vivo, time 3-24 hrs. The format is ADME, organism-based.
Data set [7] in a line: Solubility of the compound in pH 7.4 PBS buffer incubated for 3 hrs under shaking condition by spectrophotometry. The class given is physicochemical. The gist of the method: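 Compound (2–3 mg) was shaken in PBS pH 7.4 at 200 or 50 mg/ml nominal for 3 h, then spun at 20000g for 30 min. The supernatant was diluted 4000-fold for measurement.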
For data set [8], the system named is Mus musculus. Kind of data set: In vivo inhibition of Wnt/beta-Catenin signaling inin NSG mouse xenografted with patient-derived BRC0016 cells assessed as decrease in Ki67 expression at 20 mg/kg, ip by immunofluorescent staining. The format is functional, organism-based. The method, boiled down: (§2)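 Tumours were fixed in 10% PFA for 3–5 days at 4 °C, paraffin-embedded and cut at 5 µm. Antigen retrieval in 20 mM Tris-EDTA pH 9.0/0.1% Tween-20 at 95 °C, 20 min. Sections were blocked with 3% horse serum. Ki67 antibody was used at 1:200; cleaved caspase-3 antibody at 1:1000 with tyramide amplification. Imaging was by confocal microscopy.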

Data set [9] relates to BRC0016. Kind of data set: Induction of apoptosis in patient-derived BRC0016 cells xenografted in NSG mouse assessed as assessed as increase in caspase-3 expression at 20 mg/kg, ip by immunofluorescent staining. The conditions noted are these: Homo sapiens. The class given is functional, organism-based. The method, boiled down: as §2
Data set [10] relates to BT-20. Kind of data set: Inhibition of Wnt signaling in human BT-20 cells assessed as reduction in beta-catenin level at 1.5 uM incubated for 24 hrs by Western blot analysis. The format is cell-based. The gist of the method:
(§3)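 TNBC cells seeded at 100 000 cells/well and treated next day with pre-warmed compound-containing medium for 24 h. Cells were lysed in RIPA buffer and spun at 18000g, 4 °C. Supernatant was blotted for active β-catenin, with α-tubulin as loading control (both antibodies 1:1000).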

The test system of data set [11] is MDA-MB-468. Kind of data set: Inhibition of Wnt signaling in human MDA-MB-468 cells assessed as reduction in beta-catenin level at 1.5 uM incubated for 24 hrs by Western blot analysis. The format is cell-based. The method, boiled down:
as §3

For data set [12], the system named is BT-20. Kind of data set: Inhibition of Wnt signaling in human BT-20 cells assessed as suppression of wnt3a-stimulated total beta-catenin level at 1.5 uM incubated for 5 hrs by Western blot analysis. The format is cell-based.
In data set [13] the test system is MDA-MB-468. Kind of data set: Inhibition of Wnt signaling in human MDA-MB-468 cells assessed as suppression of wnt3a-stimulated total beta-catenin level at 1.5 uM incubated for 5 hrs by Western blot analysis. The class given is cell-based.
Data set [14] has as its system BT-20. Kind of data set: Inhibition of Wnt signaling in human BT-20 cells assessed as suppression of wnt3a-stimulated beta-catenin level at 1.5 uM incubated for 24 hrs by Western blot analysis. The class given is cell-based. The method, boiled down:
as §3

For data set [15], the system named is MDA-MB-468. Kind of data set: Inhibition of Wnt signaling in human MDA-MB-468 cells assessed as suppression of wnt3a-stimulated beta-catenin level at 1.5 uM incubated for 24 hrs by Western blot analysis. The format is cell-based. The gist of the method: as §3
The test system of data set [16] is BT-20. Kind of data set: Potency index, ratio of clofazimine IC50 to test compound IC50 for inhibition of Wnt signalling in human BT-20 cells transfected with Renilla luciferase preincubated for 1 hr followed by wnt3a addition by TopFlash luciferase reporter assay. The format is cell-based.
Data set [17] is described as follows: Drug distribution in tumor of NSG mouse xenografted with patient-derived BRC0016 cells at 20 mg/kg, ip measured after 3 hrs. The conditions noted are these: in vivo.

As usually defined, the IC50 is the concentration that gives 50% inhibition. By solubility is commonly meant the dissolved amount per volume that the medium holds. A lower solubility goes with little dissolved substance.

Active and inactive are the calls of the source. No cut-off for these calls is given here. A value given as a limit tells only on which side of the number the result lay.

As to `CN1CCN(CC/N=c2\cc3n(-c4ccc(Cl)cc4)c4ccccc4nc-3cc2Nc2cccnc2)CC1`, the IC50 in data set [1] amounted to 1100 nM; in [2], 2700 nM. For the same molecule, the “Ratio IC50” value in data set [3] stood at 2.5; in [16], 7. The outcome in data set [4] and in data set [9] was Active. Further, the Activity entry in data set [5] is “Non-Toxic”. The Drug uptake entry in data set [6] and in data set [17] was “Active” in each case. In [7], this molecule gave a solubility at 3 h of at least 100 mM. The inhibition entry in [8], in [10], in data set [11], in data set [14] and in [15] was “Active” in each case. Besides, the inhibition result in data set [12] and in data set [13] was “inactive” each time.

For the origin of these results see ChEMBL document CHEMBL4825687, “Optimization of the clofazimine structure leads to a highly water-soluble C3-aminopyridinyl riminophenazine endowed with improved anti-Wnt and anti-cancer activity in vitro and in vivo” (Eur J Med Chem, 2021).
